Reference: paper PMC10639087 (Science signaling, 2023)

How the values were obtained:
[1] = molecular target: T1, JPT2 (Jupiter microtubule-associated homolog 2) (Homo sapiens, UniProt Q9H910); test: […]-NAADP displacement, PVDF filter binding
T1 sequence (Q9H910 1-190): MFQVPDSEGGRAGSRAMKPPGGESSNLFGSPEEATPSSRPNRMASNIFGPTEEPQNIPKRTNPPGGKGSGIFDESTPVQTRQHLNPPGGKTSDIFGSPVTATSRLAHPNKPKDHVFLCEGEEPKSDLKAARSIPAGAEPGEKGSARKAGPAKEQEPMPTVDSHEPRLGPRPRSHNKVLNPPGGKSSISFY

[2] = molecular target: T2, LSM12 (like-Sm protein 12) (Homo sapiens, UniProt Q3MHD2); test: biolayer interferometry, biotinylated protein on streptavidin sensor; type: binding
Summary of the method: (§1)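 Recombinant human protein, expressed in E. coli BL21 Star (DE3) as an N-terminal 6xHis-GST-TEV fusion, was biotinylated (NHS-LC-biotin) and moved into 110 mM KCl, 10 mM NaCl, 20 mM Hepes pH 7.2 with 1% BSA. SAX sensors were equilibrated 30 s, loaded with 70 nM bait for 15 s, and re-equilibrated 60 s. They were exposed to NAADP (1:2 serial dilutions, 500 to 15.6 nM), then dissociated 210 to 300 s.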

[3] = molecular target: T2, LSM12 (like-Sm protein 12); test: […]-NAADP displacement, PVDF filter binding
[4] = molecular target: T1, JPT2 (Jupiter microtubule-associated homolog 2); test: biolayer interferometry, biotinylated protein on streptavidin sensor; type: binding
Summary of the method: as §1

T2 sequence (Q3MHD2 whole entry, the tested form may be a part): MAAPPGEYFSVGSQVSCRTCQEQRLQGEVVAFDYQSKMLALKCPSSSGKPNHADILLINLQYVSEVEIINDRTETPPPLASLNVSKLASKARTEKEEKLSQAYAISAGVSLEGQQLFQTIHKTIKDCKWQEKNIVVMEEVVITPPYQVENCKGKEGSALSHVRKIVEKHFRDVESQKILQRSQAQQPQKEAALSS

Compound: Nc1ncnc2c1ncn2[C@@H]1O[C@H](COP(=O)(O)OP(=O)(O)OC[C@H]2O[C@@H]([n+]3cccc(C(=O)O)c3)[C@H](O)[C@@H]2O)[C@@H](O)[C@H]1OP(=O)(O)O [NAADP]
- IC50 [1]: 1.09 ± 0.1 nM
- Kd [2]: 2.03 ± 0.41 nM
- IC50 [3]: 0.703 ± 0.1 nM
- Kd [4]: 5.71 ± 1.8 nM

Compound: NC(=O)c1ccc[n+]([C@@H]2O[C@H](COP(=O)(O)OP(=O)(O)OC[C@H]3O[C@@H](n4cnc5c(N)ncnc54)[C@H](OP(=O)(O)O)[C@@H]3O)[C@@H](O)[C@H]2O)c1 [NADP]
- IC50 [1]: 15.9 ± 4 nM
- Kd [2]: 126 ± 35.6 nM
- IC50 [3]: 40.3 ± 25 nM
- Kd [4]: 52.9 ± 8.6 nM
